Changes are numbered by the printed parent chain.
Experiments:
[1] = system: Hepatitis C virus subtype 1b; experiment: Inhibition of NS3 D168Y mutant in Hepatitis C virus subtype 1b
[2] = Selectivity ratio of EC90 for inhibition of NS5A in Hepatitis C virus subtype 1b infected in human HuH7 cells assessed as reduction in viral to EC90 for inhibition of NS5A in Hepatitis C virus subtype 1a; format: cell-based
How it was run: (§1)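 Fold shift calculated against the GT1a EC90, using EC90 values from the luciferase replicon assay in Huh7-derived cells.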

[3] = system: T1, Nonstructural protein 5A (Hepatitis C virus), Q5L478 [Y93H]; experiment: Inhibition of NS5A Y93H mutant in Hepatitis C virus subtype 1b
T1 sequence (whole entry): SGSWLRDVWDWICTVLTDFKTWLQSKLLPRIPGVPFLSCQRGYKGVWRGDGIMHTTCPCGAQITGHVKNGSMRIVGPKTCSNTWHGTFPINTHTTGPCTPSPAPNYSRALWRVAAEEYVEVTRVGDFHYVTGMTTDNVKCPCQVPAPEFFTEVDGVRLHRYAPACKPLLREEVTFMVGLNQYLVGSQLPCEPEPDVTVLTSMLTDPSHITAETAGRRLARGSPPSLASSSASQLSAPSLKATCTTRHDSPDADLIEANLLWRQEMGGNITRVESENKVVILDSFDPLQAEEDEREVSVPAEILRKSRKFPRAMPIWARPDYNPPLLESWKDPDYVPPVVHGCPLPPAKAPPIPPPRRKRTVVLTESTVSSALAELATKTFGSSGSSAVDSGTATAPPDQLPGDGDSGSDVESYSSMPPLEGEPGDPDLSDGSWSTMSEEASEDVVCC
How it was run: (§2)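 NS5A resistance variants engineered into GT1a-H77 or GT1b-Con1 replicons. Each variant replicon is transfected transiently by electroporation into a Huh7-derived cell line. Percent inhibition is taken from the drop in luciferase signal at each compound concentration, and EC90 is calculated from these. Values are means of at least two experiments.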

[4] = system: Hepatitis C virus subtype 1a; experiment: Selectivity ratio of EC90 for inhibition of NS5A Q30D mutant in Hepatitis C virus subtype 1a to EC90 for Selectivity ratio of EC90 for inhibition of NS5A in Hepatitis C virus subtype 1a
How it was run: (§3)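 Fold shift is calculated against the GT1a EC90. The variant EC90 comes from a transient replicon assay: the NS5A variant is introduced into a GT1a-H77 or GT1b-Con1 replicon and electroporated into Huh7-derived cells. The read-out is reduced luciferase signal. EC90s are means of at least two experiments.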

[5] = system: Hepatitis C virus subtype 1a; experiment: Inhibition of NS3 R155K mutant in Hepatitis C virus subtype 1a
Huh-7 [6] = experiment: Inhibition of NS5A in Hepatitis C virus subtype 4a infected in human HuH7 cells assessed as reduction in viral replication by luciferase reporter gene assay; format: cell-based
How it was run: (§4)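 Transient replicon assay with GT1a-H77, GT1b-Con1 or chimeric replicons, electroporated into a Huh7-derived cell line. Percent inhibition of replication, read as a drop in luciferase signal, was calculated at each concentration to give EC90. Values are means of at least two experiments.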

Huh-7 [7] = experiment: Inhibition of NS5A in Hepatitis C virus subtype 3a infected in human HuH7 cells assessed as reduction in viral replication by luciferase reporter gene assay; format: cell-based
How it was run: as §4

[8] = system: Hepatitis C virus subtype 1a; experiment: Inhibition of NS5A Q30D mutant in Hepatitis C virus subtype 1a
How it was run: as §2

[9] = Selectivity ratio of EC90 for inhibition of NS5A in Hepatitis C virus subtype 4a infected in human HuH7 cells assessed as reduction in viral to EC90 for inhibition of NS5A in Hepatitis C virus subtype 1a; format: cell-based
How it was run: as §1

[10] = Selectivity ratio of EC90 for inhibition of NS5A in Hepatitis C virus subtype 2b infected in human HuH7 cells assessed as reduction in viral to EC90 for inhibition of NS5A in Hepatitis C virus subtype 1a; format: cell-based
[11] = Selectivity ratio of EC90 for inhibition of NS5A L31V mutant in Hepatitis C virus subtype 1a infected in human HuH7 cells assessed as reduction in viral to EC90 for inhibition of NS5A in Hepatitis C virus subtype 1a; format: cell-based
How it was run: as §3

[12] = system: Hepatitis C virus subtype 1a; experiment: Inhibition of NS3 R155K/V36M mutant in Hepatitis C virus subtype 1a
[13] = Selectivity ratio of EC90 for inhibition of NS5A Y93H mutant in Hepatitis C virus subtype 1b to EC90 for Selectivity ratio of EC90 for inhibition of NS5A in Hepatitis C virus subtype 1a
How it was run: as §3

[14] = system: Hepatitis C virus subtype 1a; experiment: Selectivity ratio of EC90 for inhibition of NS5A Q30R mutant in Hepatitis C virus subtype 1a to EC90 for Selectivity ratio of EC90 for inhibition of NS5A in Hepatitis C virus subtype 1a
How it was run: as §3

[15] = system: Hepatitis C virus subtype 1a; experiment: Selectivity ratio of EC90 for inhibition of NS5A R155K V36 mutant in Hepatitis C virus subtype 1a to EC90 for Selectivity ratio of EC90 for inhibition of NS5A in Hepatitis C virus subtype 1a
[16] = system: Hepatitis C virus subtype 1a; experiment: Selectivity ratio of EC90 for inhibition of NS5A R155K mutant in Hepatitis C virus subtype 1a to EC90 for Selectivity ratio of EC90 for inhibition of NS5A in Hepatitis C virus subtype 1a
[17] = system: Nonstructural protein 5A (Hepatitis C virus), Q5L478 [UNDEFINED MUTATION]; experiment: Inhibition of NS5A L31V mutant in Hepatitis C virus subtype 1b
How it was run: as §2

Huh-7 [18] = experiment: Inhibition of NS5A in Hepatitis C virus subtype 1b infected in human HuH7 cells assessed as reduction in viral replication by luciferase reporter gene assay; format: cell-based
How it was run: as §4

[19] = system: Hepatitis C virus subtype 1a; experiment: Selectivity ratio of EC90 for inhibition of NS5A Y93N mutant in Hepatitis C virus subtype 1a to EC90 for Selectivity ratio of EC90 for inhibition of NS5A in Hepatitis C virus subtype 1a
How it was run: as §3

[20] = Selectivity ratio of EC90 for inhibition of NS3 D168Y mutant in Hepatitis C virus subtype 1b to EC90 for Selectivity ratio of EC90 for inhibition of NS5A in Hepatitis C virus subtype 1a
[21] = system: Nonstructural protein 5A (Hepatitis C virus), Q5L478 [UNDEFINED MUTATION]; experiment: Inhibition of NS5A Q30R mutant in Hepatitis C virus subtype 1a
How it was run: as §2

[22] = Selectivity ratio of EC90 for inhibition of NS5A L31V mutant in Hepatitis C virus subtype 1b to EC90 for Selectivity ratio of EC90 for inhibition of NS5A in Hepatitis C virus subtype 1a
How it was run: as §3

[23] = Selectivity ratio of EC90 for inhibition of NS5A in Hepatitis C virus subtype 3a infected in human HuH7 cells assessed as reduction in viral to EC90 for inhibition of NS5A in Hepatitis C virus subtype 1a; format: cell-based
Huh-7 [24] = experiment: Inhibition of NS5A in Hepatitis C virus subtype 1a infected in human HuH7 cells assessed as reduction in viral replication by luciferase reporter gene assay; format: cell-based
How it was run: as §4

[25] = system: T2, Nonstructural protein 5A (Hepatitis C virus), Q5L478 [Y93N]; experiment: Inhibition of NS5A Y93N mutant in Hepatitis C virus subtype 1a
T2 sequence (whole entry): T1 sequence (whole entry) with H93N
How it was run: as §2

[26] = Selectivity ratio of EC90 for inhibition of NS5A Y93H mutant in Hepatitis C virus subtype 1a infected in human HuH7 cells assessed as reduction in viral to EC90 for inhibition of NS5A in Hepatitis C virus subtype 1a; format: cell-based
How it was run: as §3

Huh-7 [27] = experiment: Inhibition of NS5A in Hepatitis C virus subtype 2b infected in human HuH7 cells assessed as reduction in viral replication by luciferase reporter gene assay; format: cell-based
How it was run: as §4

[28] = system: Nonstructural protein 5A (Hepatitis C virus), Q5L478 [UNDEFINED MUTATION]; experiment: Inhibition of NS5A L31V mutant in Hepatitis C virus subtype 1a infected in human HuH7 cells assessed as reduction in viral replication by luciferase reporter gene assay; format: cell-based; conditions: Huh-7
How it was run: as §2

COC(=O)N[C@H](C(=O)N1CCC[C@H]1c1ncc(-c2cc(F)c3c(c2)OC(c2ccc4c(c2)OCCC4)n2c-3cc3cc(-c4cnc([C@@H]5CCCN5C(=O)[C@@H](NC(=O)OC)C(C)C)[nH]4)ccc32)[nH]1)C(C)C (stereo partly drawn)
EC90 [1]: 2 pM | Selectivity ratio [2]: 1 | EC90 [3]: 70 pM | Selectivity ratio [4]: 300 | EC90 [5]: 0.1 pM | EC90 (Huh-7 [6]): 2 pM | EC90 (Huh-7 [7]): 10 pM | EC90 [8]: 900 pM | Selectivity ratio [9]: 1 | Selectivity ratio [10]: 100 | Selectivity ratio [11]: 7 | EC90 [12]: 1 pM | Selectivity ratio [13]: 23 | Selectivity ratio [14]: 7 | Selectivity ratio [15]: 1 | Selectivity ratio [16]: 1 | EC90 [17]: 5 pM | EC90 (Huh-7 [18]): 3 pM | Selectivity ratio [19]: 67 | Selectivity ratio [20]: 1 | EC90 [21]: 20 pM | Selectivity ratio [22]: 2 | Selectivity ratio [23]: 3 | EC90 (Huh-7 [24]): 3 pM | EC90 [25]: 200 pM | Selectivity ratio [26]: 167 | EC90 (Huh-7 [27]): 300 pM | EC90 [28]: 20 pM

Reference: ChEMBL document CHEMBL4715796, “Discovery of Chromane Containing Hepatitis C Virus (HCV) NS5A Inhibitors with Improved Potency against Resistance-Associated Variants” (J Med Chem, 2016)
